Converted amounts (≈) assume the structure as drawn. The source made the active and inactive calls. The rule behind the calls is not given here.
Experiments:
Human alphaherpesvirus 3 [1] = assay: Antiviral activity against TK- VZV 07/1 infected HEL cells assessed as reduction in virus plaque formation; type: functional, organism-based; conditions: Human alphaherpesvirus 3, 07/1, HEL
[2] = Cytotoxicity against human HEL cells assessed as alteration of cell morphology; type: cell-based
How it was run: (§1)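 Uninfected cell cultures exposed to test compounds alongside antiviral assays; minimum cytotoxic concentration (MCC) = concentration causing a microscopically detectable alteration of cell morphology.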

[3] = Cytotoxicity against human MT4 cells by MTT assay; type: cell-based
How it was run: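 Mock-infected MT-4 cells (6 × 10⁵ cells/ml) with serial five-fold compound dilutions in triplicate; MTT reduction read at 540 and 690 nm after 5 days, median OD of three wells; CC50 = concentration reducing OD540 of mock-infected control by 50%.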

Human alphaherpesvirus 1 [4] = assay: Antiviral activity against HSV1 KOS in human E6SM cells assessed as reduction of virus-induced cytopathogenicity; type: functional; conditions: Human alphaherpesvirus 1, KOS
How it was run: (§2)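 Confluent cell monolayers (E6SM, HEL, HeLa or Vero, per line) inoculated with 100 CCID50 virus; 1 h adsorption, residual virus removed, then incubated with compound at 400, 200, 100 … µg/ml. Cytopathicity scored once complete in untreated virus controls; MIC = concentration inhibiting virus-induced cytopathicity.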

Human betaherpesvirus 5 [5] = assay: Antiviral activity against human cytomegalovirus Davis infected HEL cells assessed as reduction in virus plaque formation; type: functional, organism-based; conditions: Human betaherpesvirus 5, Davis
Human alphaherpesvirus 1 [6] = assay: Antiviral activity against thymidine kinase deficient and acyclovir resistant HSV1 KOS in human HEL cells assessed as reduction of virus-induced cytopathogenicity; type: functional; conditions: Human alphaherpesvirus 1, KOS; how it was run: as §2
[7] = tested on: Mycobacterium tuberculosis; assay: Antitubercular activity against Mycobacterium tuberculosis H37Rv at 6.25 ug/ml by MABA assay; type: functional
Punta Toro virus = assay: Antiviral activity against Punta Toro virus in african green monkey Vero cells assessed as reduction of virus-induced cytopathogenicity; type: functional; how it was run: as §2
[8] = tested on: Respiratory syncytial virus; assay: Antiviral activity against respiratory syncytial virus in human HeLa cells assessed as inhibition of virus-induced cytopathogenicity; type: functional; how it was run: as §2
[9] = tested on: Human immunodeficiency virus 1; assay: Antiviral activity against HIV1 3B in human MT4 cells assessed as protection against virus-induced cytopathogenicity by MTT assay; type: functional, organism-based; design: Activity: concentration or dose not given beside the values; conditions: for IC50: Human immunodeficiency virus 1, 3B, MT4
How it was run: (§3)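 MT-4 cells at 6 × 10⁵ cells/ml infected with HIV-1 IIIB or HIV-2 ROD at 100–300 CCID50; compounds in serial five-fold dilutions, triplicate mock- and virus-infected wells. MTT viability read at 540 and 690 nm after 5 days, median OD of three wells; EC50 = 50% protection from viral cytopathic effect.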

[10] = tested on: Vesicular stomatitis virus; assay: Antiviral activity against in Vesicular stomatitis virus in human E6SM cells assessed as reduction of virus-induced cytopathogenicity; type: functional; how it was run: as §2
Human alphaherpesvirus 2 [11] = assay: Antiviral activity against HSV2 G in human HEL cells assessed as reduction of virus-induced cytopathogenicity; type: functional; conditions: Human alphaherpesvirus 2, G; how it was run: as §2
Sindbis virus = assay: Antiviral activity against Sindbis virus in african green monkey Vero cells assessed as reduction of virus-induced cytopathogenicity; type: functional; how it was run: as §2
[12] = tested on: Vesicular stomatitis virus; assay: Antiviral activity against in Vesicular stomatitis virus in human HEL cells assessed as reduction of virus-induced cytopathogenicity; type: functional; how it was run: as §2
Human alphaherpesvirus 1 [13] = assay: Antiviral activity against HSV1 KOS in human HEL cells assessed as reduction of virus-induced cytopathogenicity; type: functional; conditions: Human alphaherpesvirus 1, KOS; how it was run: as §2
[14] = Cytotoxicity against human E6SM cells; type: cell-based; conditions: E6SM cells; how it was run: as §1
Human alphaherpesvirus 3 [15] = assay: Antiviral activity against TK+ VZV OKA infected HEL cells assessed as reduction in virus plaque formation; type: functional, organism-based; conditions: Human alphaherpesvirus 3, OKA
Human alphaherpesvirus 2 [16] = assay: Antiviral activity against HSV2 G in human E6SM cells assessed as reduction of virus-induced cytopathogenicity; type: functional; conditions: Human alphaherpesvirus 2, G; how it was run: as §2
Coxsackievirus B4 [17] = assay: Antiviral activity against Coxsackie virus B4 in human HeLa cells assessed as inhibition of virus-induced cytopathogenicity; type: functional; conditions: Enterovirus B; how it was run: as §2
Human respirovirus 3 = assay: Antiviral activity against Parainfluenza 3 virus in african green monkey Vero cells assessed as reduction of virus-induced cytopathogenicity; type: functional; how it was run: as §2
[18] = tested on: Mammalian orthoreovirus 1; assay: Antiviral activity against Reo virus 1 in african green monkey Vero cells assessed as reduction of virus-induced cytopathogenicity; type: functional; how it was run: as §2
Coxsackievirus B4 [19] = assay: Antiviral activity against Coxsackie virus B4 in african green monkey Vero cells assessed as reduction of virus-induced cytopathogenicity; type: functional; conditions: Enterovirus B; how it was run: as §2
[20] = tested on: Vesicular stomatitis virus; assay: Antiviral activity against vesicular stomatitis virus in human HeLa cells assessed as inhibition of virus-induced cytopathogenicity; type: functional; how it was run: as §2
[21] = Cytotoxicity against human HEL cells assessed as reduction of cell growth; type: cell-based
How it was run: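 HEL cells; CC50 = compound concentration reducing cell growth by 50%.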

Vero = assay: Cytotoxicity against african green monkey Vero cells; type: cell-based; conditions: chlorocebus sabaeus; how it was run: as §1
Human alphaherpesvirus 1 [22] = assay: Antiviral activity against thymidine kinase deficient and acyclovir resistant HSV1 KOS in human E6SM cells assessed as reduction of virus-induced cytopathogenicity; type: functional; conditions: Human alphaherpesvirus 1, KOS; how it was run: as §2
Human betaherpesvirus 5 [23] = assay: Antiviral activity against human cytomegalovirus AD169 infected HEL cells assessed as reduction in virus plaque formation; type: functional, organism-based; conditions: Human betaherpesvirus 5, AD169, HEL
[24] = tested on: Human immunodeficiency virus 2; assay: Antiviral activity against HIV2 ROD in human MT4 cells assessed as protection against virus-induced cytopathogenicity by MTT assay; type: functional, organism-based; design: Activity: concentration or dose not given beside the values; conditions: for IC50: Human immunodeficiency virus 2, ROD, MT4; how it was run: as §3
[25] = Cytotoxicity against human HeLa cells; type: cell-based; how it was run: as §1

## CNC(=S)Nc1ccc(OCc2n[nH]c(=S)n2C)cc1
Human alphaherpesvirus 3 [1]
  EC50: > 100 µg/mL
[2]
  MCC: > 400 µg/mL
[3]
  CC50: ≥ 112 µg/mL
Human alphaherpesvirus 1 [4]
  MIC: > 400 µg/mL
Human betaherpesvirus 5 [5]
  EC50: > 100 µg/mL
Human alphaherpesvirus 1 [6]
  MIC: > 400 µg/mL
[7]
  Activity: inactive
Punta Toro virus
  MIC: > 80 µg/mL
[8]
  MIC: > 400 µg/mL
[9]
  Activity: 1%
  IC50: > 112 µg/mL
[10]
  MIC: > 400 µg/mL
Human alphaherpesvirus 2 [11]
  MIC: 240 µg/mL (≈ 776 µM)
Sindbis virus
  MIC: > 80 µg/mL
[12]
  MIC: > 400 µg/mL
Human alphaherpesvirus 1 [13]
  MIC: > 400 µg/mL
[14]
  MCC: > 400 µg/mL
Human alphaherpesvirus 3 [15]
  EC50: > 100 µg/mL
Human alphaherpesvirus 2 [16]
  MIC: 240 µg/mL (≈ 776 µM)
Coxsackievirus B4 [17]
  MIC: > 400 µg/mL
Human respirovirus 3
  MIC: > 80 µg/mL
[18]
  MIC: > 80 µg/mL
Coxsackievirus B4 [19]
  MIC: > 80 µg/mL
[20]
  MIC: > 400 µg/mL
[21]
  CC50: > 50 µg/mL
Vero
  Activity: 400 µg/mL
Human alphaherpesvirus 1 [22]
  MIC: > 400 µg/mL
Human betaherpesvirus 5 [23]
  EC50: > 100 µg/mL
[24]
  Activity: 1%
  IC50: > 125 µg/mL
[25]
  MCC: > 400 µg/mL

## CCn1c(COc2ccc(NC(=S)NC)cc2)n[nH]c1=S
Human alphaherpesvirus 3 [1]
  EC50: 88 µg/mL (≈ 272 µM)
[2]
  MCC: > 400 µg/mL
[3]
  CC50: 76.8 µg/mL (≈ 237 µM)
Human alphaherpesvirus 1 [4]
  MIC: > 400 µg/mL
Human betaherpesvirus 5 [5]
  EC50: > 100 µg/mL
Human alphaherpesvirus 1 [6]
  MIC: > 400 µg/mL
[7]
  Activity: inactive
Punta Toro virus
  MIC: > 80 µg/mL
[8]
  MIC: > 80 µg/mL
[9]
  Activity: 1.5%
  IC50: > 68.1 µg/mL
[10]
  MIC: > 400 µg/mL
Human alphaherpesvirus 2 [11]
  MIC: > 400 µg/mL
Sindbis virus
  MIC: > 80 µg/mL
[12]
  MIC: > 400 µg/mL
Human alphaherpesvirus 1 [13]
  MIC: > 400 µg/mL
[14]
  MCC: > 400 µg/mL
Human alphaherpesvirus 3 [15]
  EC50: > 100 µg/mL
Human alphaherpesvirus 2 [16]
  MIC: > 400 µg/mL
Coxsackievirus B4 [17]
  MIC: > 80 µg/mL
Human respirovirus 3
  MIC: > 80 µg/mL
[18]
  MIC: > 80 µg/mL
Coxsackievirus B4 [19]
  MIC: > 80 µg/mL
[20]
  MIC: > 80 µg/mL
[21]
  CC50: > 50 µg/mL
Vero
  Activity: 400 µg/mL
Human alphaherpesvirus 1 [22]
  MIC: > 400 µg/mL
Human betaherpesvirus 5 [23]
  EC50: 63 µg/mL (≈ 195 µM)
[24]
  Activity: 2%
  IC50: > 77.9 µg/mL
[25]
  MCC: 400 µg/mL

## Cn1c(COc2ccc(NC(=S)Nc3ccccc3)cc2)n[nH]c1=S
Human alphaherpesvirus 3 [1]
  EC50: 38 µg/mL (≈ 102 µM)
[2]
  MCC: 400 µg/mL
[3]
  CC50: ≥ 87.8 µg/mL
Human alphaherpesvirus 1 [4]
  MIC: > 80 µg/mL
Human betaherpesvirus 5 [5]
  EC50: 49 µg/mL (≈ 132 µM)
Human alphaherpesvirus 1 [6]
  MIC: > 80 µg/mL
[7]
  inhibition at 6.25 µg/mL: 70%
Punta Toro virus
  MIC: > 80 µg/mL
[8]
  MIC: > 400 µg/mL
[9]
  Activity: 3.5%
  IC50: > 98.9 µg/mL
[10]
  MIC: > 80 µg/mL
Human alphaherpesvirus 2 [11]
  MIC: > 80 µg/mL
Sindbis virus
  MIC: > 80 µg/mL
[12]
  MIC: > 80 µg/mL
Human alphaherpesvirus 1 [13]
  MIC: > 80 µg/mL
[14]
  MCC: 400 µg/mL
Human alphaherpesvirus 3 [15]
  EC50: 33 µg/mL (≈ 88.8 µM)
Human alphaherpesvirus 2 [16]
  MIC: > 80 µg/mL
Coxsackievirus B4 [17]
  MIC: > 400 µg/mL
Human respirovirus 3
  MIC: > 80 µg/mL
[18]
  MIC: > 80 µg/mL
Coxsackievirus B4 [19]
  MIC: > 80 µg/mL
[20]
  MIC: > 400 µg/mL
[21]
  CC50: > 50 µg/mL
Vero
  Activity: 400 µg/mL
Human alphaherpesvirus 1 [22]
  MIC: > 80 µg/mL
Human betaherpesvirus 5 [23]
  EC50: 66 µg/mL (≈ 178 µM)
[24]
  Activity: 6.5%
  IC50: > 87.8 µg/mL
[25]
  MCC: > 400 µg/mL

## Nc1ccc(OCc2n[nH]c(=S)n2-c2ccccc2)cc1
Human alphaherpesvirus 3 [1]
  EC50: > 100 µg/mL
[2]
  MCC: > 400 µg/mL
[3]
  CC50: > 125 µg/mL
Human alphaherpesvirus 1 [4]
  MIC: > 400 µg/mL
Human betaherpesvirus 5 [5]
  EC50: > 100 µg/mL
Human alphaherpesvirus 1 [6]
  MIC: > 400 µg/mL
[7]
  Activity: inactive
Punta Toro virus
  MIC: > 80 µg/mL
[8]
  MIC: > 400 µg/mL
[9]
  Activity: 2%
  IC50: > 125 µg/mL
[10]
  MIC: > 400 µg/mL
Human alphaherpesvirus 2 [11]
  MIC: 240 µg/mL (≈ 804 µM)
Sindbis virus
  MIC: > 80 µg/mL
[12]
  MIC: > 400 µg/mL
Human alphaherpesvirus 1 [13]
  MIC: > 400 µg/mL
[14]
  MCC: > 400 µg/mL
Human alphaherpesvirus 3 [15]
  EC50: > 100 µg/mL
Human alphaherpesvirus 2 [16]
  MIC: 240 µg/mL (≈ 804 µM)
Coxsackievirus B4 [17]
  MIC: > 400 µg/mL
Human respirovirus 3
  MIC: > 80 µg/mL
[18]
  MIC: > 80 µg/mL
Coxsackievirus B4 [19]
  MIC: 48 µg/mL (≈ 161 µM)
[20]
  MIC: > 400 µg/mL
[21]
  CC50: > 50 µg/mL
Vero
  Activity: 400 µg/mL
Human alphaherpesvirus 1 [22]
  MIC: > 400 µg/mL
Human betaherpesvirus 5 [23]
  EC50: > 100 µg/mL
[24]
  Activity: 2.5%
  IC50: > 125 µg/mL
[25]
  MCC: > 400 µg/mL

From ChEMBL document CHEMBL1149790, “Synthesis of some novel thiourea derivatives obtained from 5-[(4-aminophenoxy)methyl]-4-alkyl/aryl-2,4-dihydro-3H-1,2,4-triazole-3-thiones and evaluation as antiviral/anti-HIV and anti-tuberculosis agents” (Eur J Med Chem, 2008)
